Laboratory results published in ChEMBL document CHEMBL1137569, “Pharmacomodulations around the 4-oxo-1,4-dihydroquinoline-3-carboxamides, a class of potent CB2-selective cannabinoid receptor ligands: consequences in receptor affinity and functionality” (J Med Chem, 2007).

Assays:
Cannabinoid receptor 2 [1] = target: T1, Cannabinoid receptor 2 (Homo sapiens, UniProt P34972); test: Inhibition of human CB2 receptor expressed in CHO cells; type: cell-based
Cannabinoid receptor 2 [2] = target: T1, Cannabinoid receptor 2; test: Displacement of [3H]CP-55940 from human CB2 receptor expressed in CHO cells; type: cell-based; design: concentration or dose not given beside the values
Procedure, shortened: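 Competitive radioligand binding on membranes from CHO cells expressing hCB2, with [3H]-CP-55,940 as tracer. Compounds were first screened at 10 µM. Ki at CB2 was then determined for those displacing more than 60% of specific binding.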

Cannabinoid receptor 2 [3] = target: T1, Cannabinoid receptor 2; test: Activity at human CB2 receptor expressed in CHO cells assessed as stimulated [35S]GTP-gamma-S binding relative to control; type: functional, cell-based; design: concentration or dose not given beside the values

T1 sequence (P34972 whole entry): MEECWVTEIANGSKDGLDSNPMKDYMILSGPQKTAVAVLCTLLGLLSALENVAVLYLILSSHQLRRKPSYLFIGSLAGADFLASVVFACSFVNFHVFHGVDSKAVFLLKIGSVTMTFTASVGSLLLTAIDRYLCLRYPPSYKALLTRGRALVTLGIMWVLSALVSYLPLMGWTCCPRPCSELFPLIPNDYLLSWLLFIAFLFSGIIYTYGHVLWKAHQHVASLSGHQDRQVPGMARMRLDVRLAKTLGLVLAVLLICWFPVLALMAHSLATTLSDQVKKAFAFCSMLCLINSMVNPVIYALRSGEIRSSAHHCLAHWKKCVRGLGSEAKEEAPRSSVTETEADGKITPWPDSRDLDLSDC

## CC12CC3CC(C)(C1)CC(NC(=O)c1cn(Cc4ccc(F)cc4)c4ccccc4c1=O)(C3)C2
Cannabinoid receptor 2 [1]
  Ki: 0.0834 µM
Cannabinoid receptor 2 [2]
  Activity: 93.2%
Cannabinoid receptor 2 [3]
  Activity: 157%

## CC12CC3CC(C)(C1)CC(NC(=O)c1cn(Cc4ccc(Cl)cc4)c4ccccc4c1=O)(C3)C2
Cannabinoid receptor 2 [2]
  Activity: 48.1%

## CCCCn1cc(C(=O)c2ccc(OC)cc2)c(=O)c2ccccc21
Cannabinoid receptor 2 [2]
  Activity: < 10%

## CCCCCn1cc(CNC23CC4CC(CC(C4)C2)C3)c(=O)c2ccccc21
Cannabinoid receptor 2 [1]
  Ki: 1.67 µM
Cannabinoid receptor 2 [2]
  Activity: 81.3%

## CCCCCn1cc(C(=O)NC(C)C23CC4CC(CC(C4)C2)C3)c(=O)c2ccccc21 (racemic) [listing 1 of 2 here]
Cannabinoid receptor 2 [1]
  Ki: 0.0285 µM

## CCCCCn1cc(C(=O)NC2CCCc3ccccc32)c(=O)c2ccccc21 (single isomer, unassigned; (+)) [listing 1 of 2 here]
Cannabinoid receptor 2 [1]
  Ki: 0.0417 µM

## CC12CC3CC(C)(C1)CC(NC(=O)c1cn(CCc4ccccc4)c4ccccc4c1=O)(C3)C2
Cannabinoid receptor 2 [1]
  Ki: 0.333 µM
Cannabinoid receptor 2 [2]
  Activity: 95.8%
Cannabinoid receptor 2 [3]
  Activity: 141%

## CCCCCn1cc(C(=O)NC(C)C23CC4CC(CC(C4)C2)C3)c(=O)c2cc(Cl)ccc21 (single isomer, unassigned; (+)) [listing 1 of 2 here]
Cannabinoid receptor 2 [1]
  Ki: 0.144 µM

## CCCCCn1cc(C(=O)NC(C)C23CC4CC(CC(C4)C2)C3)c(=O)c2ccc(Cl)cc21 (single isomer, unassigned; (+)) [listing 1 of 2 here]
Cannabinoid receptor 2 [2]
  Activity: 92.9%
Cannabinoid receptor 2 [3]
  Activity: 42.7%

## CCCCCn1cc(C(=O)NC(C)C23CC4CC(CC(C4)C2)C3)c(=O)c2ccccc21 (stereo in doubt; 24) [listing 1 of 2 here]
Cannabinoid receptor 2 [2]
  Activity: 101%
Cannabinoid receptor 2 [3]
  Activity: 175%

## CCCCCn1cc(C(=O)NC(C)C23CC4CC(CC(C4)C2)C3)c(=O)c2cc(Cl)ccc21 (racemic) [listing 1 of 2 here]
Cannabinoid receptor 2 [2]
  Activity: 81.8%
Cannabinoid receptor 2 [3]
  Activity: 97.3%

## CCCCCn1cc(C(=O)NC23CC4CC(C)(CC(C)(C4)C2)C3)c(=O)c2cccnc21
Cannabinoid receptor 2 [1]
  Ki: 0.0235 µM
Cannabinoid receptor 2 [2]
  Activity: 102%
Cannabinoid receptor 2 [3]
  Activity: 124%

## CCCCCn1cc(C(=O)NC2CCCc3ccccc32)c(=O)c2cc(Cl)ccc21 (single isomer, unassigned; (+)) [listing 1 of 2 here]
Cannabinoid receptor 2 [1]
  Ki: 0.121 µM

## O=C(c1cn(Cc2ccc(Br)cc2)c2ccccc2c1=O)c1cccc2ccccc12
Cannabinoid receptor 2 [1]
  Ki: 0.966 µM
Cannabinoid receptor 2 [2]
  Activity: 93.7%

## CCCCCn1cc(C(=O)c2ccc3c(c2)COC3)c(=O)c2ccccc21
Cannabinoid receptor 2 [1]
  Ki: > 2 µM
Cannabinoid receptor 2 [2]
  Activity: 70.2%

## CCCCCn1cc(C(=O)NC(C)C23CC4CC(CC(C4)C2)C3)c(=O)c2cc(Cl)ccc21 (racemic) [listing 2 of 2 here]
Cannabinoid receptor 2 [1]
  Ki: 0.222 µM

## CCCCCn1c(C)c(C(=O)NCCc2ccccc2)c(=O)c2ccccc21
Cannabinoid receptor 2 [2]
  Activity: 57.3%

## O=C(c1cn(CCC2CCCCC2)c2ccccc2c1=O)c1cccc2ccccc12
Cannabinoid receptor 2 [1]
  Ki: 1.67 µM
Cannabinoid receptor 2 [2]
  Activity: 78.5%

## CCCCCn1cc(NC(=O)CCc2ccccc2)c(=O)c2ccccc21
Cannabinoid receptor 2 [1]
  Ki: 1.13 µM
Cannabinoid receptor 2 [2]
  Activity: 83.4%
Cannabinoid receptor 2 [3]
  Activity: 183%

## CCCC(C)(C)c1ccc2c(c1)OC(C)(C)[C@@H]1CC=C(C)C[C@@H]21
Cannabinoid receptor 2 [3]
  Activity: 201%

## CCCCCn1cc(C(=O)NC23CC4CC(C)(CC(C)(C4)C2)C3)c(=O)c2cccc(Cl)c21
Cannabinoid receptor 2 [1]
  Ki: 0.0274 µM
Cannabinoid receptor 2 [2]
  Activity: 98.7%
Cannabinoid receptor 2 [3]
  Activity: 187%

## O=C(c1cn(CCc2ccccc2)c2ccccc2c1=O)c1cccc2ccccc12
Cannabinoid receptor 2 [2]
  Activity: 56.8%

## CCCCCn1cc(C(=O)NC2CCCc3ccccc32)c(=O)c2ccccc21 (single isomer, unassigned; (+)) [listing 2 of 2 here]
Cannabinoid receptor 2 [3]
  Activity: 183%

## CCCCCCn1cc(C(=O)c2cccc3ccccc23)c(=O)c2ccccc21
Cannabinoid receptor 2 [1]
  Ki: 0.582 µM
Cannabinoid receptor 2 [2]
  Activity: 89.5%

## CCCCCn1cc(C(=O)NC2CCCc3ccccc32)c(=O)c2cc(Cl)ccc21 (single isomer, unassigned; (+)) [listing 2 of 2 here]
Cannabinoid receptor 2 [2]
  Activity: 92.8%
Cannabinoid receptor 2 [3]
  Activity: 124%

## CCCCCn1cc(C(=O)NC(C)C23CC4CC(CC(C4)C2)C3)c(=O)c2ccccc21 (single isomer, unassigned; (+)) [listing 1 of 2 here]
Cannabinoid receptor 2 [2]
  Activity: 64.3%
Cannabinoid receptor 2 [3]
  Activity: 172%

## CCCCCn1cc(C(=O)NC(C)C23CC4CC(CC(C4)C2)C3)c(=O)c2cc(Cl)ccc21 (single isomer, unassigned; (-)) [listing 1 of 2 here]
Cannabinoid receptor 2 [1]
  Ki: 0.235 µM

## O=C(NCCc1ccccc1)c1cn(CCN2CCOCC2)c2ccccc2c1=O
Cannabinoid receptor 2 [2]
  Activity: 46.7%

## CCCCCn1cc(C(=O)NC(C)C23CC4CC(CC(C4)C2)C3)c(=O)c2ccc(Cl)cc21 (racemic) [listing 1 of 2 here]
Cannabinoid receptor 2 [1]
  Ki: 0.0411 µM

## O=C(NC12CC3CC(CC(C3)C1)C2)c1cn(CCN2CCOCC2)c2ccccc2c1=O
Cannabinoid receptor 2 [1]
  Ki: 0.152 µM
Cannabinoid receptor 2 [2]
  Activity: 101%

## CCCCCn1cc(C(=O)NC2CCCc3ccccc32)c(=O)c2cc(Cl)ccc21 (racemic) [listing 1 of 2 here]
Cannabinoid receptor 2 [2]
  Activity: 98.2%
Cannabinoid receptor 2 [3]
  Activity: 98.5%

## CCCCCn1cc(C(=O)c2ccc(OC)cc2)c(=O)c2ccccc21
Cannabinoid receptor 2 [2]
  Activity: 46.9%

## CCCCCn1cc(C(=O)NC2CCCc3ccccc32)c(=O)c2ccccc21 (single isomer, unassigned; (-)) [listing 1 of 2 here]
Cannabinoid receptor 2 [2]
  Activity: 90.9%

## O=C(c1cn(CCN2CCOCC2)c2ccccc2c1=O)c1cccc2ccccc12
Cannabinoid receptor 2 [2]
  Activity: 46.1%

## O=C(c1cn(Cc2ccccc2)c2ccccc2c1=O)c1cccc2ccccc12
Cannabinoid receptor 2 [1]
  Ki: 0.656 µM
Cannabinoid receptor 2 [2]
  Activity: 100%

## CCCCCn1cc(C(=O)NC(C)C23CC4CC(CC(C4)C2)C3)c(=O)c2ccccc21 (racemic) [listing 2 of 2 here]
Cannabinoid receptor 2 [2]
  Activity: 99.1%
Cannabinoid receptor 2 [3]
  Activity: 156%

## CC(NC(=O)c1cn(CCN2CCOCC2)c2ccccc2c1=O)c1ccccc1 (single isomer, unassigned; (-))
Cannabinoid receptor 2 [1]
  Ki: < 2 µM
Cannabinoid receptor 2 [2]
  Activity: 66.5%

## CCCCCn1cc(C(=O)NC(C)C23CC4CC(CC(C4)C2)C3)c(=O)c2ccccc21 (single isomer, unassigned; (+)) [listing 2 of 2 here]
Cannabinoid receptor 2 [1]
  Ki: 0.202 µM

## CCCCCCn1cc(C(=O)c2ccc(OC)cc2)c(=O)c2ccccc21
Cannabinoid receptor 2 [1]
  Ki: > 2 µM
Cannabinoid receptor 2 [2]
  Activity: 68.8%

## CCCCCn1cc(C(=O)NC(C)C23CC4CC(CC(C4)C2)C3)c(=O)c2ccc(Cl)cc21 (single isomer, unassigned; (-)) [listing 1 of 2 here]
Cannabinoid receptor 2 [2]
  Activity: 102%
Cannabinoid receptor 2 [3]
  Activity: 53.5%

## CCCCCn1cc(C(=O)c2ccc3ccccc3c2)c(=O)c2ccccc21
Cannabinoid receptor 2 [1]
  Ki: 1.29 µM
Cannabinoid receptor 2 [2]
  Activity: 74.3%

## O=C(c1cn(Cc2ccc(Cl)cc2)c2ccccc2c1=O)c1cccc2ccccc12
Cannabinoid receptor 2 [1]
  Ki: 1.12 µM
Cannabinoid receptor 2 [2]
  Activity: 96.5%

## CCCCCn1c(C)c(C(=O)NC(C)c2ccc3ccccc3c2)c(=O)c2ccccc21 (single isomer, unassigned; (-))
Cannabinoid receptor 2 [1]
  Ki: > 2 µM
Cannabinoid receptor 2 [2]
  Activity: 62.6%

## CCCCCn1cc(C(=O)NC(C)C23CC4CC(CC(C4)C2)C3)c(=O)c2cc(Cl)ccc21 (single isomer, unassigned; (+)) [listing 2 of 2 here]
Cannabinoid receptor 2 [2]
  Activity: 97.2%
Cannabinoid receptor 2 [3]
  Activity: 76.7%

## CCCCCn1cc(C(=O)NC(C)C23CC4CC(CC(C4)C2)C3)c(=O)c2ccccc21 (stereo in doubt; 24) [listing 2 of 2 here]
Cannabinoid receptor 2 [1]
  Ki: 0.014 µM

## CCCCCn1cc(C(=O)NC2CCCc3ccccc32)c(=O)c2ccccc21 (single isomer, unassigned; (-)) [listing 2 of 2 here]
Cannabinoid receptor 2 [1]
  Ki: 1.01 µM

## CCCCCn1c(C)c(C(=O)NC(C)c2cccc3ccccc23)c(=O)c2ccccc21 (single isomer, unassigned; (-))
Cannabinoid receptor 2 [1]
  Ki: > 3 µM
Cannabinoid receptor 2 [2]
  Activity: 70.4%

## CCCCCn1cc(C(=O)NC(C)C23CC4CC(CC(C4)C2)C3)c(=O)c2ccc(Cl)cc21 (single isomer, unassigned; (+)) [listing 2 of 2 here]
Cannabinoid receptor 2 [1]
  Ki: 0.265 µM

## CCCCCn1cc(C(=O)NC2CCCc3ccccc32)c(=O)c2cc(Cl)ccc21 (racemic) [listing 2 of 2 here]
Cannabinoid receptor 2 [1]
  Ki: 0.506 µM

## O=C(c1cn(CCCc2ccccc2)c2ccccc2c1=O)c1cccc2ccccc12
Cannabinoid receptor 2 [1]
  Ki: > 2 µM
Cannabinoid receptor 2 [2]
  Activity: 80.4%

## CCCCCn1cc(C(=O)c2ccc3cc(OC)ccc3c2)c(=O)c2ccccc21
Cannabinoid receptor 2 [2]
  Activity: 44.1%

## O=C(c1c[nH]c2ccccc2c1=O)c1cccc2ccccc12
Cannabinoid receptor 2 [2]
  Activity: 31%

## CCCCCCC(C)(C)c1ccc(C2CC(O)CC[C@H]2CCCO)c(O)c1 (single isomer, unassigned)
Cannabinoid receptor 2 [3]
  Activity: 230%

## CCCCCn1cc(C(=O)c2ccccc2)c(=O)c2ccccc21
Cannabinoid receptor 2 [1]
  Ki: 0.446 µM
Cannabinoid receptor 2 [2]
  Activity: 94.5%

## CCCCCn1cc(C(=O)c2c3ccccc3cc3ccccc23)c(=O)c2ccccc21
Cannabinoid receptor 2 [1]
  Ki: 1.5 µM
Cannabinoid receptor 2 [2]
  Activity: 76.5%

## CCCCCn1cc(CNCC2CCCc3ccccc32)c(=O)c2ccccc21 (racemic)
Cannabinoid receptor 2 [1]
  Ki: > 4 µM
Cannabinoid receptor 2 [2]
  Activity: 63.9%

## CCCCCn1cc(CNCCc2ccccc2)c(=O)c2ccccc21
Cannabinoid receptor 2 [1]
  Ki: > 4 µM
Cannabinoid receptor 2 [2]
  Activity: 25.9%

## CCCCCn1cc(C(=O)NC(C)C23CC4CC(CC(C4)C2)C3)c(=O)c2ccc(Cl)cc21 (single isomer, unassigned; (-)) [listing 2 of 2 here]
Cannabinoid receptor 2 [1]
  Ki: 0.0261 µM

## CC12CC3CC(C)(C1)CC(NC(=O)c1cn(Cc4ccc(Br)cc4)c4ccccc4c1=O)(C3)C2
Cannabinoid receptor 2 [2]
  Activity: 30.5%

## CC12CC3CC(C)(C1)CC(NC(=O)c1cn(CCC4CCCCC4)c4ccccc4c1=O)(C3)C2
Cannabinoid receptor 2 [2]
  Activity: 38.8%
Cannabinoid receptor 2 [3]
  Activity: 157%

## CCCCCn1cc(C(=O)NC(C)C23CC4CC(CC(C4)C2)C3)c(=O)c2ccc(Cl)cc21 (racemic) [listing 2 of 2 here]
Cannabinoid receptor 2 [2]
  Activity: 102%
Cannabinoid receptor 2 [3]
  Activity: 56.3%

## CCCCn1cc(C(=O)c2cccc3ccccc23)c(=O)c2ccccc21
Cannabinoid receptor 2 [1]
  Ki: 1.55 µM
Cannabinoid receptor 2 [2]
  Activity: 77.7%

## CCCCCn1cc(C(=O)NC(C)C23CC4CC(CC(C4)C2)C3)c(=O)c2cc(Cl)ccc21 (single isomer, unassigned; (-)) [listing 2 of 2 here]
Cannabinoid receptor 2 [2]
  Activity: 87.7%
Cannabinoid receptor 2 [3]
  Activity: 86.1%
